Measurements pooled from the literature.
Protocols differ between the studies behind these lines.
Target: Serine/threonine-protein kinase PknB (pknB, Mycobacterium tuberculosis, UniProt P9WI81)

N[C@H]1CCN(c2nccc(-c3cnn4ncccc34)n2)C1 has a remaining binding of 98% (binding; 1 µM).
For C[C@@H](c1ccc(-n2cnc3c(N)ncnc32)cc1)N1CCc2nn(C)c(Cc3ccccc3)c2C1=O, the remaining binding was 96% (binding; competition with immobilised ligand; 0.1 µM).
For CN(c1nccc(-c2cnn3ncccc23)n1)C1CC1, the remaining binding was 100% (binding; 1 µM).
The remaining binding of CNC(=O)Nc1ccc2c(c1)[C@@]1(CC2)OC(=O)N(CC(=O)N(Cc2ccc(F)cc2)[C@@H](C)C(F)(F)F)C1=O is reported as 84% (cell-free assay; competition with immobilised ligand; 1 µM).
CNC(=O)[C@@H]1CC[C@@H](n2c(-c3ccc4cnccc4c3)nc3ccc(C(=O)NCc4cccc(C(N)=O)c4)cc32)C1 has a remaining binding of 96% (binding; competition with immobilised ligand; 1 µM).
Cc1nn(C)cc1-c1nc2c(N3CCN(Cc4ccc(Cl)cc4)CC3)c(Cl)cnc2[nH]1 gave a remaining binding of 56% (binding; competition with immobilised ligand; 1 µM).
For FC(F)(F)Oc1cccc(-c2cnc3ccc(-c4ccncc4)nn23)c1, the remaining binding was 31% (cell-free assay; competition with immobilised ligand; 5 µM).
For C[C@@H]1CCN(c2nccc(-c3cnn4ncccc34)n2)C1, the remaining binding was 100% (binding; 1 µM).
CN(C)CC#Cc1ccc(OCCCc2sc(N3CCc4cccc(C(=O)Nc5nc6ccccc6s5)c4C3)nc2C(=O)O)c(F)c1 gave a remaining binding of 100% (cell-free assay; competition with immobilised ligand; 1 µM).
c1cncc(-c2cccc(Nc3nccc(NC4CCCCC4)n3)c2)c1 has a remaining binding of 89% (binding; competition with immobilised ligand; 10 µM).
With COc1ccc2c(c1)O[C@@H](c1ccc(OC)c(OC)c1)C[C@H]2NC(=O)C1(c2ccc3c(c2)OC(F)(F)O3)CC1 the remaining binding was 85% (cell-free assay; competition with immobilised ligand; 1 µM).
CN(C)c1ncc(F)c(-c2cnn3ncccc23)n1 has a remaining binding of 87% (binding; 1 µM).
With O=C(Nc1c[nH]nc1C(=O)NC1CCNCC1)c1cc(F)cc(F)c1 the remaining binding was 100% (binding; competition with immobilised ligand; 1 µM).
F[C@@H]1CCN(c2nccc(-c3cnn4ncccc34)n2)C1 gave a remaining binding of 100% (binding; 1 µM).
The remaining binding of O=C(NCCCC1CCCCC1)c1ccc(CNC(=O)c2cnn(-c3ccccc3)c2C(F)(F)F)cc1 is reported as 100% (cell-free assay; competition with immobilised ligand; 0.1 µM).
